Tests used:
[1] = molecular target: Poly [ADP-ribose] polymerase 2 (Homo sapiens, UniProt Q9UGN5); experiment: Inhibition of human recombinant PARP2
[2] = Oral bioavailability in CD1 mouse at 10 mg/kg; type: ADME, organism-based; settings: in vivo
Method in brief: (§1)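 Mouse PK: oral dose 10 mg/kg in 2.5% EtOH, 1 drop Tween-80, 25% PEG400 in PBS; iv dose 3 mg/kg in 2.5% EtOH, 5% DMSO, 1 drop Tween-80, 25% PEG400 in PBS. Oral bioavailability, iv half-life, oral AUC and Cmax derived from plasma profiles.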

[3] = Half life in CD1 mouse at 3 mg/kg, iv; type: ADME, organism-based; design: dose 3 mg/kg, route intravenous; settings: in vivo; method in brief: as §1
[4] = AUC in CD1 mouse at 10 mg/kg, po; type: ADME, organism-based; design: dose 10 mg/kg, route oral; settings: plasma; method in brief: as §1
[5] = Cmax in CD1 mouse at 10 mg/kg, po; type: ADME, organism-based; design: dose 10 mg/kg, route oral; settings: in vivo; method in brief: as §1
[6] = Volume of distribution at steady state in Sprague-Dawley rat at 5 mg/kg; type: ADME, organism-based; design: dose 5 mg/kg; settings: in vivo, read-out: Vdss
[7] = Clearance in Sprague-Dawley rat at 5 mg/kg; type: ADME, organism-based; design: dose 5 mg/kg; settings: in vivo
[8] = Oral bioavailability in Beagle dog at 2.5 mg/kg; type: ADME, organism-based, Canis lupus familiaris; settings: in vivo
[9] = Half life in Beagle dog at 2.5 mg/kg, iv; type: ADME, organism-based, Canis lupus familiaris; design: dose 2.5 mg/kg, route intravenous; settings: in vivo
[10] = AUC in Beagle dog at 2.5 mg/kg, po; type: ADME, organism-based, Canis lupus familiaris; design: dose 2.5 mg/kg, route oral; settings: plasma
[11] = Cmax in Beagle dog at 2.5 mg/kg, po; type: ADME, organism-based, Canis lupus familiaris; design: dose 2.5 mg/kg, route oral; settings: in vivo
[12] = Volume of distribution at steady state in Beagle dog at 2.5 mg/kg; type: ADME, organism-based, Canis lupus familiaris; design: dose 2.5 mg/kg; settings: in vivo, read-out: Vdss
[13] = Clearance in Beagle dog at 2.5 mg/kg; type: ADME, organism-based, Canis lupus familiaris; design: dose 2.5 mg/kg; settings: in vivo
[14] = Oral bioavailability in cynomolgus monkey at 2.5 mg/kg; type: ADME, organism-based, Macaca fascicularis; settings: in vivo
[15] = Half life in cynomolgus monkey at 2.5 mg/kg, iv; type: ADME, organism-based, Macaca fascicularis; design: dose 2.5 mg/kg, route intravenous; settings: in vivo
[16] = AUC in cynomolgus monkey at 2.5 mg/kg, po; type: ADME, organism-based, Macaca fascicularis; design: dose 2.5 mg/kg, route oral; settings: plasma
[17] = Cmax in cynomolgus monkey at 2.5 mg/kg, po; type: ADME, organism-based, Macaca fascicularis; design: dose 2.5 mg/kg, route oral; settings: in vivo
[18] = Volume of distribution at steady state in cynomolgus monkey at 2.5 mg/kg; type: ADME, organism-based, Macaca fascicularis; design: dose 2.5 mg/kg; settings: in vivo, read-out: Vdss
[19] = Clearance in cynomolgus monkey at 2.5 mg/kg; type: ADME, organism-based, Macaca fascicularis; design: dose 2.5 mg/kg; settings: in vivo
[20] = Volume of distribution at steady state in CD1 mouse at 10 mg/kg; type: ADME, organism-based; design: dose 10 mg/kg; settings: in vivo, read-out: Vdss
[21] = Clearance in CD1 mouse at 10 mg/kg; type: ADME, organism-based; design: dose 10 mg/kg; settings: in vivo
Method in brief: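 Mouse pharmacokinetics. Oral dose of 10 mg/kg in 2.5% EtOH, 1 drop Tween-80 and 25% PEG400 in PBS. Intravenous dose of 3 mg/kg in 2.5% EtOH, 5% DMSO, 1 drop Tween-80 and 25% PEG400 in PBS.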

[22] = Oral bioavailability in Sprague-Dawley rat at 5 mg/kg; type: ADME, organism-based; settings: in vivo
[23] = Half life in Sprague-Dawley rat at 5 mg/kg, iv; type: ADME, organism-based; design: dose 5 mg/kg, route intravenous; settings: in vivo
[24] = AUC in Sprague-Dawley rat at 5 mg/kg, po; type: ADME, organism-based; design: dose 5 mg/kg, route oral; settings: plasma
[25] = Cmax in Sprague-Dawley rat at 5 mg/kg, po; type: ADME, organism-based; design: dose 5 mg/kg, route oral; settings: in vivo

Chain of Poly [ADP-ribose] polymerase 2 (Q9UGN5 whole entry): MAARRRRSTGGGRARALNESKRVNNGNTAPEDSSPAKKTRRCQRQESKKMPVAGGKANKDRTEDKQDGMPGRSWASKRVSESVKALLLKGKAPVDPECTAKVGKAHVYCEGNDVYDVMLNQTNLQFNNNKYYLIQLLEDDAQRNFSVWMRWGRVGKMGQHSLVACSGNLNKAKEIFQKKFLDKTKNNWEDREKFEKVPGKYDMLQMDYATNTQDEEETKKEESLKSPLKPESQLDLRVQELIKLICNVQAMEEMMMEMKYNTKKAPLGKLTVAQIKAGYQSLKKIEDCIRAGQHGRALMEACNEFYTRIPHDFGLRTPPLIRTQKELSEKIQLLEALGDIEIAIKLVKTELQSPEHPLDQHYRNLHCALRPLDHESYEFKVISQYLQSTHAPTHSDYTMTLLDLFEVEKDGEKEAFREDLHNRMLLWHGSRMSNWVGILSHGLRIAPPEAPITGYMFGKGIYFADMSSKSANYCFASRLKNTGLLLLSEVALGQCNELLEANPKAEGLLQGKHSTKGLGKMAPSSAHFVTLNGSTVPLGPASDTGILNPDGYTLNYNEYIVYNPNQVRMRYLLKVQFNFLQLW

| Compound | Ki [1] [nM] | bioavailability [2] [%] | half-life [3] [h] | AUC [4] [ng·h/mL] | Cmax [5] [ng/mL] | other results |
| --- | --- | --- | --- | --- | --- | --- |
| C[C@]1(c2nc3c(C(N)=O)cc(F)cc3[nH]2)CCCN1 | 4 | 100 | 0.5 | 1500 | 1000 |  |
| CC1(c2nc3c(C(N)=O)cccc3[nH]2)CCNCC1 | 2 | 20 | 1.2 | 400 | 100 |  |
| CC(C)N1CCC(C)(c2nc3c(C(N)=O)cccc3[nH]2)C1 (configuration not stated) |  | 100 | 1.4 | 1000 | 500 |  |
| C[C@@]1(c2nc3c(C(N)=O)cccc3[nH]2)CCCN1 |  | 66 | 1.2 | 1100 | 800 | Vd [6]: 7.5 L/kg; clearance [7]: 33.3 mL/min/kg; bioavailability [8]: 48%; half-life [9]: 2.2 h; AUC [10]: 1400 ng·h/mL; Cmax [11]: 500 ng/mL; Vd [12]: 2.9 L/kg; clearance [13]: 15 mL/min/kg; bioavailability [14]: 39%; half-life [15]: 1.5 h; AUC [16]: 700 ng·h/mL; Cmax [17]: 200 ng/mL; Vd [18]: 3 L/kg; clearance [19]: 23.3 mL/min/kg; Vd [20]: 10.3 L/kg; clearance [21]: 103 mL/min/kg; bioavailability [22]: 72%; half-life [23]: 2.4 h; AUC [24]: 1900 ng·h/mL; Cmax [25]: 600 ng/mL |
| CN1CCCC1(C)c1nc2c(C(N)=O)cccc2[nH]1 (configuration not stated) |  | 36 | 0.55 | 200 | 100 |  |
